Measured values of several laboratories.
Compare with care: the assays were run in different laboratories.
Target: Muscle, skeletal receptor tyrosine-protein kinase (MUSK, Homo sapiens, UniProt O15146)
Residues used in one study (O15146 24-869): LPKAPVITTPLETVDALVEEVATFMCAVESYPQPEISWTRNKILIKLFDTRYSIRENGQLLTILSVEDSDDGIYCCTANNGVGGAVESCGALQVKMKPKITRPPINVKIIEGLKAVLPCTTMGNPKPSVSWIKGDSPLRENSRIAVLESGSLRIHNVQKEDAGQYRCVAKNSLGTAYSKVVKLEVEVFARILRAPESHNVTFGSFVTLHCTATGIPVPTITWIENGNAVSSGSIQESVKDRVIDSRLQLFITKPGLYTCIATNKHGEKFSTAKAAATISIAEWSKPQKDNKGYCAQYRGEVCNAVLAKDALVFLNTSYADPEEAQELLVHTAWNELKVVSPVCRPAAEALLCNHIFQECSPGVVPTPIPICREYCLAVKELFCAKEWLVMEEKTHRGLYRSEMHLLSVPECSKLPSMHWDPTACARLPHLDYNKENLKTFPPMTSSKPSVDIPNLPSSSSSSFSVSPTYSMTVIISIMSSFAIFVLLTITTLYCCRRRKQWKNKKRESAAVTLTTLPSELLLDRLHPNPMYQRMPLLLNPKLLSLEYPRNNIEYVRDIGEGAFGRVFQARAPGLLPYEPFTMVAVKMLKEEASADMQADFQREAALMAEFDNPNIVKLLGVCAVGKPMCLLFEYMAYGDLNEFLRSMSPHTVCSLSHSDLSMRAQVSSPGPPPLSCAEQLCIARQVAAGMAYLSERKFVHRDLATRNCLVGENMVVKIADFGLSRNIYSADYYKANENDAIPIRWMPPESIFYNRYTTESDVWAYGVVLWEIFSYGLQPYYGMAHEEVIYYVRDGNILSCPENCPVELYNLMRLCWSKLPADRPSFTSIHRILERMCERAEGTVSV

Compound	observed	technique	concentration	remaining binding [%]
O=C(c1ccc(Nc2ncc(Cl)c(-c3ccc(Cl)s3)n2)cc1)N1CCC(N2CCCC2)CC1	binding	competition with immobilised ligand	1 µM	57
N[C@H]1CCN(c2nccc(-c3cnn4ncccc34)n2)C1	binding	–	1 µM	100
Cc1c(NC(=O)c2cc(C(N)=O)nc3cc(F)ccc23)c(C(F)(F)F)nn1Cc1ccc(C#N)cc1	cell-free assay	competition with immobilised ligand	1 µM	95
COc1cnc(Nc2cccc(S(N)(=O)=O)c2)nc1N1CCN(c2ccccc2)CC1	binding	competition with immobilised ligand	1 µM	97
O=C1CCc2cc(Nc3cc(OC4CCOCC4)c([N+](=O)[O-])cc3Cl)ccc2N1	cell-free assay	competition with immobilised ligand	1 µM	100
C=CC(=O)N1CCC(C(=O)NCC(=O)N2CCN(c3nc(-c4cnc(N)nc4C(F)F)nc(N4CCOCC4)n3)CC2)CC1	binding	competition with immobilised ligand	1 µM	79
O=C(NCC1CCOCC1)c1n[nH]cc1NC(=O)c1c(F)cccc1F	binding	competition with immobilised ligand	1 µM	88
c1cncc(-c2cccc(Nc3nccc(NC4CCCCC4)n3)c2)c1	binding	competition with immobilised ligand	10 µM	86
FC(F)(F)Oc1cccc(-c2cnc3ccc(-c4ccncc4)nn23)c1	cell-free assay	competition with immobilised ligand	5 µM	99
CCC(=O)N[C@H]1CC[C@@H](C(=O)N(C)c2ccc(-c3nc4ccccc4o3)cc2)C1	cell-free assay	competition with immobilised ligand	1 µM	100
CN(C)c1ncc(F)c(-c2cnn3ncccc23)n1	binding	–	1 µM	100
FC(F)(F)c1ccc2c(c1)nc(-c1cccnc1)n2C1CC1	cell-free assay	competition with immobilised ligand	1 µM	100
CN(CCCC(F)(F)F)c1nccc(-c2cnn3ncccc23)n1	binding	–	1 µM	100
N#Cc1ccc(Nc2ccc3[nH]c(=O)[nH]c3c2)c(Cl)c1	cell-free assay	competition with immobilised ligand	1 µM	100
COc1cnc(Nc2cccc(S(N)(=O)=O)c2)nc1N1CCN(c2ccccc2)C(=O)C1	binding	competition with immobilised ligand	1 µM	99
O=C(NS(=O)(=O)c1ccc(NCC2CCOCC2)c([N+](=O)[O-])c1)c1ccc(N2CCN(Cc3ccc(C(F)(F)F)cc3-c3ccc(Cl)cc3)CC2)cc1Oc1cnc2[nH]ccc2c1	cell-free assay	competition with immobilised ligand	1 µM	98
CN(C)c1nccc(-c2cnc3ncccn23)n1	binding	–	1 µM	83
O=C(c1ccc(Nc2nccc(-c3cc4ccccc4s3)n2)cc1)N1CCC(N2CCCC2)CC1	binding	competition with immobilised ligand	1 µM	72
C[C@@H]1CCN(c2nccc(-c3cnn4ncccc34)n2)C1	binding	–	1 µM	92
Cc1cnc(Nc2ccc(C(=O)N3CCC(N4CCCC4)CC3)cc2)nc1-c1cc2ccccc2s1	binding	competition with immobilised ligand	1 µM	30
CO[C@@H](C)c1c(Nc2ccc([C@@H](N(C)C(=O)C3CCS(=O)(=O)CC3)C(F)(F)F)cc2)cnc2cc(Cl)nn12	cell-free assay	competition with immobilised ligand	1 µM	88
c1cnn2ncc(-c3ccnc(N4CCC45COC5)n3)c2c1	binding	–	1 µM	80
